Experimental data published in ChEMBL document CHEMBL1158691, “Brevicompanine C, cyclo-(D-Ile-L-Trp), and cyclo-(D-Leu-L-Trp), plant growth regulators from Penicillium brevi-compactum” (2005).
The source made the active and inactive calls. The calls are words filed in the database; no cut-off is given here.

Assays:
[1] = system: Lactuca sativa; assay: Inhibition of hypocotyl elongation of lettuce seedlings at 100 mg/L after 4 days under 100 uE/m'2 light relative to control; format: functional
Procedure, shortened: (§1)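 Lactuca sativa cv. Kingcisco seeds sown on filter paper wetted with deionized water, 1 day at 24 °C in continuous light (100 μE/m² s). Uniform seedlings (radicles 2 mm) moved to small dishes on filter paper with 1 mL deionized water containing test compound, kept 4 days at 24 °C in continuous light. Hypocotyl and root lengths measured; mean compared with untreated control; triplicate experiments.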

[2] = system: Lactuca sativa; assay: Induction of root elongation in lettuce seedlings at 1 to 100 mg/L after 4 days under 100 uE/m'2 light; format: functional, organism-based; procedure, shortened: as §1
[3] = system: Lactuca sativa; assay: Induction of root elongation in lettuce seedlings at 100 mg/L after 4 days under 100 uE/m'2 light relative to control; format: functional; procedure, shortened: as §1
[4] = system: Lactuca sativa; assay: Inhibition of hypocotyl elongation in lettuce seedlings at 1 to 100 mg/L after 4 days under 100 uE/m'2 light relative to control; format: functional, organism-based; procedure, shortened: as §1
[5] = system: Lactuca sativa; assay: Inhibition of root elongation in lettuce seedlings at 1 to 100 mg/L after 4 days under 100 uE/m'2 light; format: functional, organism-based; procedure, shortened: as §1
[6] = system: Lactuca sativa; assay: Induction of hypocotyl elongation in lettuce seedlings at 1 mg/L after 4 days under 100 uE/m'2 light; format: functional; procedure, shortened: as §1
[7] = system: Lactuca sativa; assay: Induction of hypocotyl elongation in lettuce seedlings at 10 mg/L after 4 days under 100 uE/m'2 light; format: functional; procedure, shortened: as §1
[8] = system: Lactuca sativa; assay: Induction of hypocotyl elongation in lettuce seedlings at 100 mg/L after 4 days under 100 uE/m'2 light; format: functional; procedure, shortened: as §1

SMILES | Activity [1] | Activity [2] | Activity [3] [%] | Activity [4] | Activity [5] | Activity [6] [%] | Activity [7] [%] | Activity [8] [%] | inhibition at 100 µg/mL ([1]; 96 h) [%]
CC[C@H](C)[C@H]1NC(=O)[C@H](Cc2c[nH]c3ccccc23)NC1=O | inactive | Active | 167 | – | – | – | – | – | –
CC(C)C[C@H]1NC(=O)[C@H](Cc2c[nH]c3ccccc23)NC1=O | inactive | Active | 164 | – | – | – | – | – | –
O=C(O)Cc1c[nH]c2ccccc12 | – | – | – | Active | Active | – | – | – | –
C=C1C[C@]23C[C@@]1(O)CC[C@H]2[C@@]12C=C[C@H](O)[C@](C)(C(=O)O1)C2[C@@H]3C(=O)O (stereo partly specified) [GIBBERELLINE] | – | Active | 164 | – | – | 433 | 433 | 433 | –
C=CC(C)(C)[C@@]12C[C@H]3C(=O)N[C@H](C(C)C)C(=O)N3[C@@H]1Nc1ccccc12 [BREVICOMPANINE] | – | Active | 212 | – | – | – | – | – | 46
